{"data": "Published values collected from several papers", "FGFR3": "Fibroblast growth factor receptor 3 (FGFR3, Homo sapiens, UniProt P22607)", "FGFR3 G697C": "Fibroblast growth factor receptor 3 (FGFR3, Homo sapiens, UniProt P22607, G697C)"}
{"Compound": "COc1ccc2cc(OCC3(C(=O)O)CN(C(=O)c4ccc(F)cc4)C3)ccc2c1", "target": "FGFR3", "assay": "cell-free assay, competition with immobilised ligand", "setting": "1 µM", "remaining binding [%]": 100}
{"Compound": "CN(C)c1nccc(-c2cnn3ncccc23)n1", "target": "FGFR3 G697C", "assay": "binding", "setting": "1 µM", "remaining binding [%]": 65}
{"Compound": "O=C(NCCCN1CCOCC1)c1ccc(Nc2nccc(-c3cc4ccccc4s3)n2)cc1", "target": "FGFR3 G697C", "assay": "binding, competition with immobilised ligand", "setting": "1 µM", "remaining binding [%]": 79}
{"Compound": "O=C1NC(c2ccccn2)Sc2ccccc21 (stereo not drawn)", "target": "FGFR3", "assay": "cell-free assay, competition with immobilised ligand", "setting": "1 µM", "remaining binding [%]": 97}
{"Compound": "CN1CCN(c2ccc(Nc3nccc(-c4ccccc4)n3)cc2C(F)(F)F)CC1", "target": "FGFR3 G697C", "assay": "binding", "setting": "10 µM", "remaining binding [%]": 86}
{"Compound": "CN(c1nccc(-c2cnn3ncccc23)n1)C1CC1", "target": "FGFR3", "assay": "binding", "setting": "1 µM", "remaining binding [%]": 98}
{"Compound": "CCCCN(CCCC)C(=O)CN1C[C@@H](c2cc(OC)c3c(c2)OCO3)[C@H](C(=O)O)[C@H]1CC(C)(C)CCC", "target": "FGFR3", "assay": "cell-free assay, competition with immobilised ligand", "setting": "1 µM", "remaining binding [%]": 88.5}
{"Compound": "C[C@H]1CCN(c2nccc(-c3cnn4ncccc34)n2)C1", "target": "FGFR3", "assay": "binding", "setting": "1 µM", "remaining binding [%]": 100}
{"Compound": "COc1ncc2cc3ccccc3nc2c1C#N", "target": "FGFR3 G697C", "assay": "cell-free assay, competition with immobilised ligand", "setting": "5 µM", "remaining binding [%]": 96}
{"Compound": "c1cncc(-c2cccc(Nc3nccc(NC4CCCCC4)n3)c2)c1", "target": "FGFR3 G697C", "assay": "binding, competition with immobilised ligand", "setting": "10 µM", "remaining binding [%]": 51}
{"Compound": "CN(C)C(=O)Cn1cc(-c2nc([C@@](C)(c3ccc(-c4cnc(N)nc4)cc3)C3CC3)no2)cn1", "target": "FGFR3 G697C", "assay": "cell-free assay, competition with immobilised ligand", "setting": "1 µM", "remaining binding [%]": 89}
{"Compound": "O=C(c1ccc(Nc2ncc(Cl)c(-c3cc4ccccc4s3)n2)cc1)N1CCC(N2CCCC2)CC1", "target": "FGFR3 G697C", "assay": "binding, competition with immobilised ligand", "setting": "1 µM", "remaining binding [%]": 34}
{"Compound": "Cc1cnn2ncc(-c3ccnc(N(C)C)n3)c2c1", "target": "FGFR3", "assay": "binding", "setting": "1 µM", "remaining binding [%]": 100}
{"Compound": "Cc1cnc(Nc2ccc(C(=O)N3CCC(N4CCCC4)CC3)cc2)nc1-c1cc2ccccc2s1", "target": "FGFR3 G697C", "assay": "binding, competition with immobilised ligand", "setting": "1 µM", "remaining binding [%]": 16}
{"Compound": "Nc1ncc2c(n1)-c1c([nH]c3ccc(C#CC4CC4)cc13)CCCC2", "target": "FGFR3", "assay": "binding, competition with immobilised ligand", "setting": "1 µM", "remaining binding [%]": 95}
{"Compound": "C[C@@H](c1ccc(-n2cnc3c(N)ncnc32)cc1)N1CCc2nn(C)c(Cc3ccccc3)c2C1=O", "target": "FGFR3 G697C", "assay": "binding, competition with immobilised ligand", "setting": "0.1 µM", "remaining binding [%]": 96}
{"Compound": "CCN1CCN(Cc2ccc(C(=O)Nc3ccc(C)c(Oc4ccc5c(c4)CC(=O)N5)c3)cc2C(F)(F)F)CC1", "target": "FGFR3 G697C", "assay": "binding, competition with immobilised ligand", "setting": "1 µM", "remaining binding [%]": 88}
{"Compound": "c1cnn2ncc(-c3ccnc(N4CCC45COC5)n3)c2c1", "target": "FGFR3", "assay": "binding", "setting": "1 µM", "remaining binding [%]": 100}
{"Compound": "CNC(=O)[C@@H]1CC[C@@H](n2c(-c3ccc4cnccc4c3)nc3ccc(C(=O)NCc4cccc(C(N)=O)c4)cc32)C1", "target": "FGFR3 G697C", "assay": "binding, competition with immobilised ligand", "setting": "1 µM", "remaining binding [%]": 93}
{"Compound": "O=C(NCC1CCOCC1)c1n[nH]cc1NC(=O)c1c(F)cccc1F", "target": "FGFR3", "assay": "binding, competition with immobilised ligand", "setting": "1 µM", "remaining binding [%]": 100}
{"Compound": "COc1cnc(Nc2cccc(S(N)(=O)=O)c2)nc1N1CCN(c2ccccc2)C(=O)C1", "target": "FGFR3 G697C", "assay": "binding, competition with immobilised ligand", "setting": "1 µM", "remaining binding [%]": 92}
{"Compound": "O=C(NCc1ncc(C(F)(F)F)cc1Cl)c1ccc2c(c1)C1(CCS(=O)(=O)CC1)[C@H](C1CC1)N2S(=O)(=O)c1ccc(F)cc1", "target": "FGFR3 G697C", "assay": "cell-free assay, competition with immobilised ligand", "setting": "1 µM", "remaining binding [%]": 100}
{"Compound": "O=C(NCCCN1CCOCC1)c1ccc(Nc2ncc(Cl)c(-c3ccc(Cl)s3)n2)cc1", "target": "FGFR3 G697C", "assay": "binding, competition with immobilised ligand", "setting": "1 µM", "remaining binding [%]": 32}
{"Compound": "C=CC(=O)N1CCC(C(=O)NCC(=O)N2CCN(c3nc(-c4cnc(N)nc4C(F)F)nc(N4CCOCC4)n3)CC2)CC1", "target": "FGFR3", "assay": "binding, competition with immobilised ligand", "setting": "1 µM", "remaining binding [%]": 96}
{"Compound": "N[C@@H]1CCN(c2nccc(-c3cnn4ncccc34)n2)C1", "target": "FGFR3", "assay": "binding", "setting": "1 µM", "remaining binding [%]": 100}
{"Compound": "CSc1cccnc1N1CCN(Cc2nc3ccccc3[nH]2)CC1", "target": "FGFR3 G697C", "assay": "cell-free assay, competition with immobilised ligand", "setting": "1 µM", "remaining binding [%]": 100}
{"Compound": "F[C@@H]1CCN(c2nccc(-c3cnn4ncccc34)n2)C1", "target": "FGFR3 G697C", "assay": "binding", "setting": "1 µM", "remaining binding [%]": 79}
{"Compound": "CC(C)(C)c1ccc(-c2nc(CBr)nn2-c2cccc(O)c2)cc1", "target": "FGFR3", "assay": "cell-free assay, competition with immobilised ligand", "setting": "10 µM", "remaining binding [%]": 93}
{"Compound": "C[C@@H]1CN(c2ccc3ncc(-c4ccc5[nH]nc(C6CC6)c5c4)n3n2)C[C@H](C)O1", "target": "FGFR3", "assay": "binding, competition with immobilised ligand", "setting": "0.5 µM", "remaining binding [%]": 100}
{"Compound": "O=C(c1ccc(Nc2ncc(Cl)c(-c3ccc(Cl)s3)n2)cc1)N1CCC(N2CCCC2)CC1", "target": "FGFR3 G697C", "assay": "binding, competition with immobilised ligand", "setting": "1 µM", "remaining binding [%]": 4.9}
{"Compound": "CCC(=O)N[C@H]1CC[C@@H](C(=O)N(C)c2ccc(-c3nc4ccccc4o3)cc2)C1", "target": "FGFR3 G697C", "assay": "cell-free assay, competition with immobilised ligand", "setting": "1 µM", "remaining binding [%]": 100}
{"Compound": "O=C(c1ccc(Nc2nccc(-c3cc4ccccc4s3)n2)cc1)N1CCC(N2CCCC2)CC1", "target": "FGFR3 G697C", "assay": "binding, competition with immobilised ligand", "setting": "1 µM", "remaining binding [%]": 77}
{"Compound": "COc1cnc(Nc2cccc(S(N)(=O)=O)c2)nc1N1CCN(c2ccccc2)CC1", "target": "FGFR3 G697C", "assay": "binding, competition with immobilised ligand", "setting": "1 µM", "remaining binding [%]": 100}
{"Compound": "CC1CCCN1c1nccc(-c2cnn3ncccc23)n1 (stereo not drawn)", "target": "FGFR3 G697C", "assay": "binding", "setting": "1 µM", "remaining binding [%]": 86}
{"Compound": "CCCOc1ccc([C@H]2[C@H](C(=O)O)[C@@H](c3ccc4c(c3)OCO4)CN2CC(=O)Nc2c(CC)cccc2CC)cc1", "target": "FGFR3 G697C", "assay": "cell-free assay, competition with immobilised ligand", "setting": "1 µM", "remaining binding [%]": 85}
{"Compound": "O=C(Nc1c[nH]nc1C(=O)NC1CCNCC1)c1cc(F)cc(F)c1", "target": "FGFR3", "assay": "binding, competition with immobilised ligand", "setting": "1 µM", "remaining binding [%]": 100}
